Experimental data of several laboratories.
Compare with care: the assays were run in different laboratories. pEC50: −log10 of the molar value. Converted amounts (≈) assume the structure as drawn.

SMILES | tested on | test | test system | setting | endpoint | result
CCCCNc1ccnc(Nc2cccc(-c3cccnc3)c2)n1 | MV4-11 | cell growth or viability, ATP luminescence | – | 72 h | pEC50 | 6.47
Cc1ccc2nc(-n3nc(C)c4c3-c3ccccc3C4=O)sc2c1 | Staphylococcus aureus | microbial growth, well diffusion | NCIM5021 | 500 µg/mL | inhibition zone | 11 mm
O=C1NC(=S)N/C1=C\c1ccc(-c2ccc(N(c3ccccc3)c3ccccc3)cc2)c2ccccc12 | Staphylococcus aureus | microbial killing, broth dilution | ATCC6538 | – | MBC | > 1000 µg/mL
COc1ccc(-c2ccc3c(N4CCOC[C@@H]4C)nc(N4CCOC[C@@H]4C)nc3n2)cc1CO | Staphylococcus aureus | microbial growth | NCTC8325 | – | MIC | > 30 µM
c1ccc(N2CCCC(Nc3nccc(NC4CCCCC4)n3)C2)cc1 (stereo not drawn) | MV4-11 | cell growth or viability, ATP luminescence | – | 72 h | pEC50 | 5.45
O=C(O)CN1C(=O)/C(=C/c2ccc(-c3ccc(N(c4ccccc4)c4ccccc4)cc3)cc2)NC1=S | Staphylococcus aureus | microbial killing, broth dilution | ATCC43300 | – | MBC | 3.9 µg/mL (≈ 7.71 µM)
NC(=O)c1ccc(-c2nc(-c3ccccn3)c(-c3ccc4c(c3)OCO4)[nH]2)cc1 | Staphylococcus aureus | microbial growth | NCTC8325 | – | MIC | > 30 µM
O=C1NC(=S)N/C1=C\c1ccc(-c2ccc(N(c3ccccc3)c3ccccc3)cc2)cc1 | Staphylococcus aureus | microbial killing, broth dilution | ATCC43300 | – | MBC | > 1000 µg/mL
[H]/N=C(/N)N[C@H]1[C@H](O)[C@@H](O)[C@H](O[C@@H]2O[C@@H](C)[C@](O)(C=O)[C@H]2O[C@@H]2O[C@@H](CO)[C@H](O)[C@@H](O)[C@@H]2NC)[C@@H](N/C(N)=N\[H])[C@@H]1O | Staphylococcus aureus | microbial growth, well diffusion | NCIM5021 | 1000 µg/mL | inhibition zone | 30 mm
CC(C)Nc1ccnc(Nc2cccc(-c3cnccn3)c2)n1 | MV4-11 | cell growth or viability, ATP luminescence | – | 72 h | pEC50 | 8.30
Cc1ccc2nc(-n3nc(CC(C)C)c4c3-c3ccccc3C4=O)sc2c1 | Staphylococcus aureus | microbial growth, well diffusion | NCIM5021 | 1000 µg/mL | inhibition zone | 14 mm
CCCS(=O)(=O)Nc1ccc(F)c(C(=O)c2c[nH]c3ncc(Cl)cc23)c1F | Staphylococcus aureus | microbial growth | NCTC8325 | – | MIC | > 30 µM
COC(C)(C)CCC[C@](C)(O)[C@H]1CC[C@]2(C)[C@@H]1[C@H](O)C[C@@H]1[C@@]3(C)CC[C@H](O)C(C)(C)[C@@H]3CC[C@]12C | BEAS-2B | cell growth or viability | – | 25 µM, 24 h | inhibition | ~50%
CC(C)(C)Nc1ccnc(Nc2cccc(-c3cccnc3)c2)n1 | MV4-11 | cell growth or viability, ATP luminescence | – | 72 h | pEC50 | 7.60
O=C(Nc1c[nH]nc1-c1nc2ccc(CN3CCOCC3)cc2[nH]1)NC1CC1 | Staphylococcus aureus | microbial growth | NCTC8325 | – | MIC | > 30 µM
CC(C)c1nn(-c2nc3ccccc3s2)c2c1C(=O)c1ccccc1-2 | Staphylococcus aureus | microbial growth, well diffusion | NCIM5021 | 250 µg/mL | inhibition zone | 10 mm
O=C(Nc1ccc2c(c1)CCC2)Nc1ccc(Cl)c(C(F)(F)F)c1 | Staphylococcus aureus | microbial growth | NCTC8325 | 24 h | MIC | > 100 µM
Cc1nn(-c2nc3ccc(Cl)cc3s2)c2c1C(=O)c1ccccc1-2 | Staphylococcus aureus | microbial growth, well diffusion | NCIM5021 | 500 µg/mL | inhibition zone | 10 mm
